Data set [1] is described as follows: AUC was measured from the graph plotted against blood plasma concentration and time at the dose of 150 uMol/kg,. It counts as ADME.
Data set [2] is described as follows: AUC was measured from the graph plotted against blood plasma concentration and time at the dose of 300 uMol/kg,. Format: ADME.
Data set [3] has as its system Rattus norvegicus. Briefly: In vivo percentage efficacy, measured as ability to decrease blood glucose percentage after 11.25 days. Also on record: concentration or dose not given beside the values. It counts as functional. The gist of the method:
(§1)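 Rats (250-300 g) on high-fat purified diet, made diabetic by 40 mg/kg streptozotocin iv (tail vein) 3 days into diet. Selected by glucose criteria, including an oral glucose load (1.35 g/kg dextrose) after an 18 h fast. Dosed orally once daily at 70 µmol/kg in CMC for 11 days. Blood glucose taken 6 h post-dose (food removed). % efficacy: 100% = normalization to 60 mg/dL.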

Data set [4] relates to Rattus norvegicus. Briefly: In vivo percentage efficacy, measured as ability to decrease blood glucose percentage after 8.25 days in rats. Format: functional. Also on record: concentration or dose not given beside the values. The gist of the method: as §1
Data set [5] relates to Rattus norvegicus. Briefly: Ketone levels were determined in an acute in vivo study for inhibition of gluconeogenesis in normal male Sprague-Dawley rats. It counts as functional. Also on record: concentration or dose not given beside the values. The gist of the method:
(§2)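 Normal male Sprague-Dawley rats (200-300 g) fasted 18 h; five per group given compound by oral gavage at 100 µmol/kg in carboxymethylcellulose vehicle or vehicle alone. At 3 h, cardiac-puncture blood under brief CO₂ anesthesia; serum β-hydroxybutyrate (ketones) and glucose expressed as % of control; Student's t-test.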

For data set [6], the system named is Rattus norvegicus. In words: Glucose levels were determined in an acute in vivo study for inhibition of gluconeogenesis in normal male Sprague-Dawley rats. Also on record: concentration or dose not given beside the values. It counts as functional. An outline of the steps: as §2
Data set [7] can be described thus: AUC was measured from the graph plotted against blood plasma concentration and time at the dose of 700 uMol/kg,. Format: ADME.
Data set [8] concerns Rattus norvegicus. Briefly: In vivo percentage efficacy, measured as ability to decrease blood glucose percentage after 8.25 days. Format: functional. More on the design: concentration or dose not given beside the values. An outline of the steps: as §1
For data set [9], the system named is Rattus norvegicus. In words: Testes weight (treated)/body weight(treated)]/[testes weight(control)/body weight(control)] x 100 at a dose of 700 umol/kg/day. Format: functional.
Data set [10] is described as follows: AUC was measured from the graph plotted against blood plasma concentration and time at the dose of 150 uMol/kg.
For data set [11], the system named is Rattus norvegicus. In words: In vivo percentage efficacy was measured as ability to decrease blood glucose percentage after 11.25 days in rats. It counts as functional. The gist of the method:
as §1

Data set [12] deals with Rattus norvegicus. Briefly: Testes weight (treated)/body weight(treated)]/[testes weight(control)/body weight(control)] x 100 at a dose of 350 umol/kg/day. It counts as functional.
Data set [13] can be described thus: AUC was measured from the graph plotted against blood plasma concentration and time at the dose of 300 uMol/kg. It counts as ADME, cell-free.
For data set [14], the system named is Rattus norvegicus. Briefly: Testes weight (treated)/body weight(treated)]/[testes weight(control)/body weight(control)] x 100 at a dose of 700 uM/kg/day. It counts as functional.

Molecules are shown by their SMILES.

With `CC(C)(C)C(=O)c1ccc(C(=O)O/C(=N\OCC(=O)O)c2ccc(C(=O)C(C)(C)C)cc2)cc1`, the AUC in data set [1] was 1000 µg·h/mL; in data set [2], 2030 µg·h/mL. The Efficacy in data set [3] is reported as <102%; in data set [4], <90%. Further, the “Serum ketone level, % of control” value in data set [5] was <19%. Moreover, the Control in [6] is given as <63%.
In the case of `CC(C)O/N=C(\OC(=O)c1ccc(C(=O)C(C)(C)C)cc1)c1ccc(C(=O)C(C)(C)C)cc1`, the exposure (AUC) is 94 µg·h/mL in data set [1] and 155 µg·h/mL in data set [2]. Besides, the Efficacy in data set [3] was <98%; in data set [4], <80%. The “Serum ketone level, % of control” value in data set [5] is reported as <41%. This compound also registered a Control in data set [6] of 94%.
As to `Cc1ccc(C2(C(C)(C)C)OCCO2)cc1`, the AUC in data set [7] is 3560 µg·h/mL; in data set [10] it was 1510 µg·h/mL. The Efficacy in data set [3] is given as <64%; in [8], <52%. The “Serum ketone level, % of control” value in data set [5] was <12%. Also, the Control is <52% in [9] and <58% in data set [6].
For `CC(C)(C)C(=O)c1ccc(C(N)=O)cc1`, the Control in data set [9] is listed as <48%.
Consider `CC(C)(C)[C@@H](O)c1ccc(C(=O)O)cc1`, for which the Efficacy in [11] is <63%; in data set [4], <64%. Moreover, the “Serum ketone level, % of control” value in data set [5] is recorded as <23%. The Control is listed as <59% in [12] and <42% in data set [6].
Consider `CC(C)(C)C(O)c1ccc(C(=O)O)cc1` (centres undefined), for which the values for the Control in data set [12] and in data set [6] were <74% and <50%, respectively.
As for `CC(C)(C)C(=O)c1ccc(C2=N[C@@H](Cc3ccccc3)C(=O)O2)cc1`, in data set [2], the AUC is 413 µg·h/mL. The “Serum ketone level, % of control” value in [5] is recorded as <21%. The Control in data set [6] is recorded as <90%.
`CC(C)(C)C(=O)c1ccc(C(=O)O/C(=N\OCCO)c2ccc(C(=O)C(C)(C)C)cc2)cc1`: the AUC in [1] was found to be 122 µg·h/mL; in data set [2], 565 µg·h/mL. For the same compound, the Efficacy in [3] and in [4] was <92% in each case. The “Serum ketone level, % of control” value in data set [5] is <15%. The compound also displayed a Control in data set [6] of 98%.
As for `CC(C)(C)C(=O)c1ccc(C(=O)O)cc1`, the Control in data set [9] is <47%.
Take `CC(C)(C)C(=O)c1ccc(C2=NCCO2)cc1`: the exposure (AUC) in [2] came out at 886 µg·h/mL. In data set [5], the “Serum ketone level, % of control” value was <20%. In [6], the Control is given as <74%.
The compound `CC(C)(C)C(=O)c1ccc(C(=O)N(CC(=O)O)C(=O)c2ccc(C(=O)C(C)(C)C)cc2)cc1` displayed an AUC in data set [2] of 1080 µg·h/mL. Also, the values for the Efficacy in data set [3] and in data set [8] were <47% and <53%, respectively. The “Serum ketone level, % of control” value in data set [5] is <6%. Besides, in data set [6], the Control is recorded as <56%.
In data set [13], `CC(C)(C)C(=O)c1ccc(C(=O)N(C(=O)c2ccc(C(=O)C(C)(C)C)cc2)C(=O)c2cccnc2)cc1` came in with an exposure (AUC) of 64 µg·h/mL. Moreover, the results for the Efficacy in data set [3] and in data set [8] were <74% and <73%, respectively. Besides, in data set [5], the “Serum ketone level, % of control” value is given as <46%. Moreover, the Control in data set [12] and in [6] was 95% in each case.
Regarding `CC1(C)COC(c2ccc(C(=O)O)cc2)(C(C)(C)C)OC1`, in data set [2], the area under the curve (AUC) is 263 µg·h/mL. The “Serum ketone level, % of control” value in [5] is listed as <18%. Also, in [6], the Control is recorded as 105%.
For `CC(C)(C)C(=O)c1ccc(C(=O)N[C@@H](Cc2ccccc2)C(=O)O)cc1`, the area under the curve (AUC) in data set [2] is 964 µg·h/mL; in data set [7], 2930 µg·h/mL. The “Serum ketone level, % of control” value in [5] is listed as <4%.
Consider `CC(C)(C)[C@H](O)c1ccc(C(=O)O)cc1`, for which the “Serum ketone level, % of control” value in [5] is <80%. The Control in data set [12] is <62%; in data set [6] it was 94%.
In the case of `CC(C)(C)C(=O)c1ccc(C(=O)NC(=O)c2ccc(F)cc2)cc1`, the area under the curve (AUC) in data set [2] was 588 µg·h/mL; in data set [7], 2570 µg·h/mL. For the same compound, the figures for the Efficacy in data set [3] and in [8] were <54% and <57%, respectively. Besides, in data set [5], the “Serum ketone level, % of control” value is <13%. The Control in data set [9] was <63%; in [6], <65%.
Regarding `CO/N=C(\OC(=O)c1ccc(C(=O)C(C)(C)C)cc1)c1ccc(C(=O)C(C)(C)C)cc1`, the AUC in [2] came out at 85 µg·h/mL; in [7], 325 µg·h/mL. Moreover, the Efficacy is <59% in data set [3] and <64% in data set [4]. Further, the “Serum ketone level, % of control” value in data set [5] is given as <30%. Besides, the Control in data set [14] is reported as 96%; in [6] it was 98%.
In [13], `C=CCOC(c1ccc(C(=O)O)cc1)C(C)(C)C` (centres undefined) had an AUC of 941 µg·h/mL. Also, in data set [5], the “Serum ketone level, % of control” value is reported as <29%. Also, the Control in [6] came to 107%.
As for `CC(C)(C)C(=O)c1ccc(C(=O)O/C(=N\OCCCC(=O)O)c2ccc(C(=O)C(C)(C)C)cc2)cc1`, in data set [2], the area under the curve (AUC) turned out to be 1630 µg·h/mL. For the same compound, the “Serum ketone level, % of control” value in data set [5] is <15%. For the same compound, the Control in data set [6] is given as <70%.
Turning to `CC(C)(C)O/N=C(\OC(=O)c1ccc(C(=O)C(C)(C)C)cc1)c1ccc(C(=O)C(C)(C)C)cc1`, in data set [2], the exposure (AUC) is 55 µg·h/mL. Moreover, the figures for the Efficacy in data set [3] and in data set [4] were <98% and <80%, respectively. Besides, the “Serum ketone level, % of control” value in data set [5] was <50%. Besides, the Control was 102% in data set [14] and <70% in [6].
Compound `COCCO/N=C(\OC(=O)c1ccc(C(=O)C(C)(C)C)cc1)c1ccc(C(=O)C(C)(C)C)cc1` showed an area under the curve (AUC) in [2] of 1850 µg·h/mL. For the same compound, the Efficacy in data set [3] is <108%; in [4], <109%. For the same compound, the “Serum ketone level, % of control” value in [5] was <19%. Further, the Control in [6] is given as <49%.
`COC(c1ccc(C(=O)O)cc1)C(C)(C)C` (centres undefined) showed an exposure (AUC) in data set [2] of 1020 µg·h/mL. Also, the Efficacy was <59% in [3] and <23% in data set [8]. For the same compound, in data set [5], the “Serum ketone level, % of control” value was <17%. Also, the Control in data set [6] is <81%.
As to `CC(C)(C)C1(c2ccc(C(=O)O)cc2)OCCCO1`, the AUC in data set [2] is 1400 µg·h/mL. Also, the Efficacy in [3] is <65%; in [8], <41%. The “Serum ketone level, % of control” value in data set [5] is <15%. The compound further gave a Control in data set [6] of 111%.
In [2], `C=CCO/N=C(\OC(=O)c1ccc(C(=O)C(C)(C)C)cc1)c1ccc(C(=O)C(C)(C)C)cc1` registered an exposure (AUC) of 158 µg·h/mL. Moreover, the Efficacy in [3] is <85%; in [4] it was <53%. For the same compound, in data set [5], the “Serum ketone level, % of control” value was <43%. Also, the Control in data set [6] turned out to be 105%.
In the case of `CC(C)(C)C(=O)c1ccc(C(=O)NC(=O)c2ccc(C(=O)C(C)(C)C)cc2)cc1`, the exposure (AUC) was found to be 122 µg·h/mL in data set [2] and 2670 µg·h/mL in data set [7]. For the same compound, the “Serum ketone level, % of control” value in data set [5] is <21%. Also, the Control in data set [9] stood at 101%; in [6], 92%.
Consider `CO/N=C(\OC(=O)c1ccc([C@@H](O)C(C)(C)C)cc1)c1ccc([C@H](O)C(C)(C)C)cc1` (relative stereo), for which the AUC in data set [2] is 2370 µg·h/mL. Also, in data set [5], the “Serum ketone level, % of control” value was <17%. For the same compound, the Control in [6] was <61%.

What is called AUC is the area under the concentration-time curve, a measure of exposure.

The record behind these values is ChEMBL document CHEMBL1132198, “Hypoglycemic prodrugs of 4-(2,2-dimethyl-1-oxopropyl)benzoic acid” (J Med Chem, 1999).
